ChEMBL document CHEMBL1146592, “Structures of new friedelane-type triterpenes and eudesmane-type sesquiterpene and aldose reductase inhibitors from Salacia chinensis” (J Nat Prod, 2003)

What was measured:
[1] = molecular target: Aldo-keto reductase family 1 member B1 (Rattus norvegicus) (UniProt P07943); assay: Inhibition of aldose reductase in rat lens homogenate at 100 uM
How it was run: (§1)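 Crude enzyme was supernatant of rat lens homogenate. Reaction was started with NADPH at 30 °C, run 30 min and stopped with HCl. NADP was converted to a fluorescent product with NaOH/imidazole at 60 °C for 20 min. Read-out was fluorescence at ex 360/em 460 nm.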

[2] = molecular target: Aldo-keto reductase family 1 member B1 (Rattus norvegicus, UniProt P07943); assay: Inhibition of aldose reductase in rat lens homogenate; how it was run: as §1
[3] = molecular target: Aldo-keto reductase family 1 member B1 (Rattus norvegicus) (UniProt P07943); assay: Inhibition of aldose reductase in rat lens homogenate at 30 uM; how it was run: as §1

Row | SMILES | inhibition [1] | IC50 [2] | inhibition [3]
1 | COc1cc([C@H]2c3c(cc(OC)c(O)c3OC)C[C@@H](CO)[C@@H]2CO)cc(OC)c1O | 10% | > 100 µM | 
2 | CC1(C)C(=O)CC[C@]2(C)[C@H]3CC=C4[C@@H]5C[C@](C)(C(=O)O)C[C@H](O)[C@]5(C)CC[C@@]4(C)[C@]3(C)CC[C@@H]12 | 25% | > 100 µM | 
3 | CC1(C)CC[C@]2(C)CC[C@]3(C)C(=CC[C@@H]4[C@@]5(C)CCC(=O)C(C)(C)[C@@H]5CC[C@]43C)[C@@H]2C1 | 3% | > 100 µM | 
4 | COc1cc([C@H]2c3c(cc(OC)c(O)c3OC)C[C@@H](CO)[C@@H]2CO)ccc1O | 24% | > 100 µM | 
5 | CC1(C)[C@@H](O)CC[C@]2(C)[C@H]3CC=C4[C@@H]5C[C@](C)(C(=O)O)C[C@@H](O)[C@]5(C)CC[C@@]4(C)[C@]3(C)CC[C@@H]12 |  | 26 µM | 
6 | C[C@H]1C(=O)CC[C@@H]2[C@]1(C)CC[C@H]1[C@@]2(C)CC[C@@]2(C)[C@@H]3CC(C)(C)CC[C@]3(C)C[C@H](O)[C@]12C | 8% | > 100 µM | 
7 | C[C@H]1C(=O)CC[C@@H]2[C@]1(C)CC[C@H]1[C@@]2(C)CC[C@@]2(C)[C@@H]3C[C@](C)(CO)CC[C@]3(C)CC[C@]12C [3-OXO-29-HYDROXYFRIEDELANE] |  | 98 µM | 
8 | Oc1cc(O)c2c(c1)O[C@H](c1ccc(O)c(O)c1)[C@H](O)C2 [(-)-EPICATECHIN] |  | > 30 µM | 41%
9 | CC(=O)OC[C@]12[C@@H](OC(=O)c3ccccc3)C[C@@H]3[C@@H](OC(C)=O)[C@]1(OC3(C)C)[C@H](C)C[C@H](OC(C)=O)[C@@H]2O [CELAHIN C] |  | 95 µM | 
10 | Oc1cc(O)c2c(c1)O[C@H](c1ccc(O)c(O)c1)[C@@H](O)C2 [CIANIDANOL] |  | > 30 µM | 38%
11 | C[C@@H]1[C@H]2C3=CC[C@@H]4[C@@]5(C)CCC(=O)C(C)(C)[C@@H]5CC[C@@]4(C)[C@]3(C)CC[C@@]2(C)[C@@H](O)C[C@H]1C(=O)O [DEMETHYLREGELIN] | 26% | > 100 µM | 
12 | Oc1cc(O)c2c(c1)O[C@H](c1cc(O)c(O)c(O)c1)[C@H](O)C2 [EPIGALLOCATECHIN] |  | > 30 µM | 19%
13 | COc1cc([C@H]2c3cc(O)c(OC)cc3C[C@@H](CO)[C@@H]2CO)ccc1O [ISOLARICIRESINOL] | 36% | > 100 µM | 
14 | O=c1c2cc(O)c(O)cc2oc2cc(O)c([C@@H]3O[C@H](CO)[C@@H](O)[C@H](O)[C@H]3O)c(O)c12 [MANGIFERIN] |  | 3.2 µM | 
15 | CC1(C)[C@@H](O)CC[C@]2(C)[C@H]3CC=C4[C@@H]5C[C@](C)(C(=O)O)C[C@H](O)[C@]5(C)CC[C@@]4(C)[C@]3(C)CC[C@@H]12 [MAYTENFOLIC ACID] |  | 72 µM | 
16 | C[C@H]1C(=O)CC[C@@H]2[C@]1(C)CC[C@H]1[C@@]2(C)CC[C@@]2(C)[C@@H]3C[C@](C)(C(=O)O)CC[C@]3(C)CC[C@]12C [MAYTENOIC ACID] | 44% | > 100 µM | 
17 | C[C@@H]1[C@@]23CC[C@H]4[C@@](C)(CC[C@@]5(C)[C@@H]6C[C@](C)(C(=O)O)CC[C@]6(C)CC[C@]45C)[C@@H]2C[C@@H](O)[C@]1(O)OC3 [ORTHOSPHENIC ACID] | 19% | > 100 µM | 
18 | Cc1c(O)c(O)cc2c1CC[C@H]1[C@@]2(C)CC[C@@]2(C)[C@@H]3C[C@@H](C)C(=O)[C@@H](O)[C@]3(C)CC[C@]12C [REGEOL A] |  | 30 µM | 
19 | C[C@@H]1[C@@]23CC[C@H]4[C@@](C)(CC[C@@]5(C)[C@@H]6C[C@](C)(C(=O)O)CC[C@]6(C)CC[C@]45C)[C@@H]2CC[C@@]1(O)OC3 [SALASPERMIC ACID] | 2% | > 100 µM | 
20 | CC1=C(O)C(=O)C=C2C1=CC=C1[C@@]2(C)CC[C@@]2(C)[C@@H]3C[C@@H](C)C(=O)[C@@H](O)[C@]3(C)CC[C@]12C [TINGENIN B] |  | 7 µM | 
21 | CC1=C(O)C(=O)C=C2C1=CC=C1[C@@]2(C)CC[C@@]2(C)[C@@H]3C[C@@H](C)C(=O)C[C@]3(C)CC[C@]12C [TINGENONE] |  | 13 µM | 
22 | C[C@@H]1[C@H]2C3=CC[C@@H]4[C@@]5(C)CC[C@H](O)C(C)(C)[C@@H]5CC[C@@]4(C)[C@]3(C)CC[C@@]2(C)[C@@H](O)C[C@H]1C(=O)O [TRIPTERYGIC ACID A] | 27% | > 100 µM | 
23 | CC1=C2CC[C@H]3[C@@](C)(CC[C@@]4(C)[C@@H]5C[C@@H](C)C(=O)[C@@H](O)[C@]5(C)CC[C@]34C)[C@@H]2C[C@H](O)C1=O [TRIPTOCALLINE A] |  | 14 µM | 
24 | C[C@H]1C(=O)[C@H](O)C[C@@H]2[C@]1(C)CC[C@H]1[C@@]2(C)CC[C@@]2(C)[C@@H]3C[C@](C)(C(=O)O)CC[C@]3(C)CC[C@]12C [WILFOLIC ACID C] | 48% | 100 µM | 
25 | CC1(C)CC[C@]2(C)CC[C@]3(C)C(=CC[C@@H]4[C@@]5(C)CC[C@H](O)C(C)(C)[C@@H]5CC[C@]43C)[C@@H]2C1 [beta-AMYRIN] | 6% | > 100 µM | 
